Laboratory results published in ChEMBL document CHEMBL4152376, “Optimization of 8-Hydroxyquinolines as Inhibitors of Catechol O-Methyltransferase” (J Med Chem, 2018).
Values belong to the molecule of their own block, whether it stands above or below them.

Tests used:
[1] = target: T1, Catechol O-methyltransferase (Rattus norvegicus, UniProt P22734); assay: Inhibition of c-terminal hexa-His tagged rat S-COMT expressed in HEK293-6E cell membrane homogenate using 7,8-dihydroxy-4-methylcoumarin as substrate after 1 hr in presence of SAM by MTase glo methyltransferase assay
T1 sequence (P22734 whole entry): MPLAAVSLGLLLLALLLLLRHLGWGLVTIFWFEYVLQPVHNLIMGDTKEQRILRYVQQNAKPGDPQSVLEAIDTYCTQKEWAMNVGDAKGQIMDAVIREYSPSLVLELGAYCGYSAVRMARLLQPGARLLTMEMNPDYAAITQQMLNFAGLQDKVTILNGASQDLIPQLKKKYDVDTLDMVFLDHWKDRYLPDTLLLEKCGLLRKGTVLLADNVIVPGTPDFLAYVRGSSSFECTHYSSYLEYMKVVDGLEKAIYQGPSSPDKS
Outline: (§1)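 His6-tagged S-COMT (human or rat), expressed in 293-6E cells and purified by Ni-NTA and size exclusion, 1 ng per well. 20 µM SAM and 10 µM 7,8-dihydroxy-4-methylcoumarin in pH 6.9 Tris/MgCl2/DTT buffer, 1.5% DMSO. 1 h at 37 °C, then MTase-Glo luminescence read against a SAH standard curve. […] 4-parameter IC50; triplicate wells, three runs.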

[2] = Inhibition of P-glycoprotein (unknown origin); settings: human
[3] = Efflux ratio of permeability in MDCK cells; assay type: ADME, cell-based, Canis lupus familiaris; settings: dog
Outline: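 Efflux ratio taken as […] transport across P-glycoprotein-expressing MDCK cells.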

[4] = target: T2, Broad substrate specificity ATP-binding cassette transporter ABCG2 (Homo sapiens, UniProt Q9UNQ0); assay: Inhibition of BCRP (unknown origin); assay type: ADME
T2 sequence (Q9UNQ0 whole entry): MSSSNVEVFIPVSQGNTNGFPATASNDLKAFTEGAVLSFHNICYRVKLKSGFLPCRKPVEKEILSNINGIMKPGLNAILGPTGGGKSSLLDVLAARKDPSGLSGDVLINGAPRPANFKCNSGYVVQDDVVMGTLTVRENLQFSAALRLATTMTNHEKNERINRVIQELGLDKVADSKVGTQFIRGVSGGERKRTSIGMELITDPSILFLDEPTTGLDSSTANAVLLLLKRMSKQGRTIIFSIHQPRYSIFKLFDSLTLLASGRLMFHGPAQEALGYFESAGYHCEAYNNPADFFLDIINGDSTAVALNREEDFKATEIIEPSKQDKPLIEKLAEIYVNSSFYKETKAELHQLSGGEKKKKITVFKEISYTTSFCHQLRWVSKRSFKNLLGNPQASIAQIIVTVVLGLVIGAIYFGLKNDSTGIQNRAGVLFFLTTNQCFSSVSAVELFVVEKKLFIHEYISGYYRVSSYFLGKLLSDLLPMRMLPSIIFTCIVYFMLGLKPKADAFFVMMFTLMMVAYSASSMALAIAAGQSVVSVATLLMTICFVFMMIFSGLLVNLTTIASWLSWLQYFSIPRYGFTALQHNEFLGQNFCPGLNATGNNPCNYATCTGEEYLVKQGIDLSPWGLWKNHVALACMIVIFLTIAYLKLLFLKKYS

Rattus norvegicus [5] = assay: Volume of distribution at steady state in rat at 1 mg/kg, iv or 3/10 mg/kg, po; assay type: ADME, organism-based; settings: in vivo
Outline: (§2)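 Rat pharmacokinetics after a 1 mpk iv dose (n=3) and a 3 or 10 mpk oral dose (n=3).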

[6] = Drug level in CSF of Sprague-Dawley rat at 10 mg/kg, po after 4 hrs by ES-UPLC analysis; assay type: ADME, organism-based, Cerebrospinal fluid; settings: read-out: Drug uptake
Outline: (§3)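 Sprague Dawley rats given 10 mg/kg po; CSF, plasma and brain collected at 4 h. Drug measured in CSF; free plasma and brain levels computed from total levels using plasma protein and brain tissue binding fractions. Free CSF derived from CSF binding by equilibrium dialysis with pooled rat CSF. Ratios taken from these values.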

[7] = Clearance in rat hepatocytes assessed as per million cells; assay type: ADME, cell-based, Hepatocyte; settings: read-out: CLH
[8] = Ratio of drug level in CSF of Sprague-Dawley rat to unbound plasma concentration in Sprague-Dawley rat at 10 mg/kg, po after 4 hrs by ES-UPLC analysis; assay type: ADME, organism-based; settings: in vivo; outline: as §3
[9] = target: T3, Catechol O-methyltransferase (Homo sapiens, UniProt P21964); assay: Inhibition of c-terminal hexa-His tagged human MB-COMT expressed in HEK293 cell membrane homogenate using norepinephrine as substrate after 1 hr in presence of SAM by MTase glo methyltransferase assay
T3 sequence (P21964 whole entry): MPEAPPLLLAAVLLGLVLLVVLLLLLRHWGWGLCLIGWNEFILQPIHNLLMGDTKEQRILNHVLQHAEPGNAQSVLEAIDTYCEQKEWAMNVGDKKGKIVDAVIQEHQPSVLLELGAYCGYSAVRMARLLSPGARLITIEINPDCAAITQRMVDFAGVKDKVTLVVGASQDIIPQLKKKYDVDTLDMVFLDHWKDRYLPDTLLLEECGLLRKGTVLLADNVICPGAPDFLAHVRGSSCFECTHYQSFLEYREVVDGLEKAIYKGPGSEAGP
Outline: (§4)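 Membrane homogenate of HEK293 cells expressing C-terminal His6 MB-COMT (human about 7 ng, rat about 4 ng per well, protein by Bradford […]). 20 µM SAM and 7 µM norepinephrine in 50 mM Tris, 5–10 mM MgCl2, 2.5 mM DTT, pH 6.9, final DMSO 1.5%. 1 h at 37 °C, then MTase-Glo luminescence. […] 4-parameter IC50 fit; triplicate points, three experiments.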

[10] = Fraction unbound in rat plasma by equilibrium dialysis; assay type: ADME, cell-free
Outline: (§5)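 Percent free drug in mouse or rat plasma, measured by equilibrium dialysis.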

[11] = target: T1, Catechol O-methyltransferase; assay: Inhibition of c-terminal hexa-His tagged rat MB-COMT expressed in HEK293 cell membrane homogenate using norepinephrine as substrate after 1 hr in presence of SAM by MTase glo methyltransferase assay; outline: as §4
[12] = Half life in rat at 1 mg/kg, iv or 3/10 mg/kg, po; assay type: ADME, organism-based; settings: in vivo; outline: as §2
[13] = Unbound drug level in brain of Sprague-Dawley rat at 10 mg/kg, po after 4 hrs by ES-UPLC analysis; assay type: ADME, organism-based; settings: in vivo; outline: as §3
[14] = Protein binding in CSF of Sprague-Dawley rat at 2 uM by equilibrium dialysis; assay type: ADME, tissue-based, Cerebrospinal fluid; settings: read-out: PB (converted)
Outline: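 Binding in pooled rat CSF measured by equilibrium dialysis at 2 µM test concentration.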

[15] = Drug uptake in brain of C57BL/6J mouse at 10 mg/kg, ip measured at 1 hr post dose; assay type: ADME, organism-based; settings: C57BL/6J, brain, read-out: Drug uptake
Outline: (§6)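 Male C57BL/6J mice (8 weeks), single ip injection of 10 mg/kg suspended in 0.1% Tween80/0.1% antifoam/1% methylcellulose at 10 mL/kg. Two mice per timepoint; at 1 h, plasma separated at 4 °C and brain homogenized in 4 volumes PBS pH 7.4. Total brain and plasma levels measured.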

Rattus norvegicus [16] = assay: In vivo inhibition of COMT in Sprague-Dawley rat assessed as HVA levels in CSF at 10 mg/kg, po measured at 4 hrs post dose by LC-MS analysis relative to control; assay type: functional; design: scale not given: the % may be the effect or the level left
Outline: (§7)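 Male Sprague Dawley rats (176–200 g on arrival) dosed orally at 10 mg/kg in Tween80/antifoam/methylcellulose suspension, 10 mL/kg, vehicle group as control (n=5–10). At 4 h under isoflurane, CSF drawn from cisterna magna. HVA and DOPAC quantified by LC-MS against standards in 0.01 M perchloric acid/aCSF with d5 internal standards. Reported as % of vehicle.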

Rattus norvegicus [17] = assay: Oral bioavailability in rat at 3/10 mg/kg; assay type: ADME, organism-based; settings: in vivo; outline: as §2
[18] = Ratio of drug level in CSF of Sprague-Dawley rat to unbound brain concentration in Sprague-Dawley rat at 10 mg/kg, po after 4 hrs by ES-UPLC analysis; assay type: ADME, organism-based; settings: in vivo; outline: as §3
[19] = Ratio of unbound drug level in CSF of Sprague-Dawley rat to unbound plasma concentration in Sprague-Dawley rat at 10 mg/kg, po after 4 hrs by ES-UPLC analysis; assay type: ADME, organism-based; settings: CSF and plasma; outline: as §3
[20] = target: ATP-binding cassette sub-family C member 2 (Homo sapiens, UniProt Q92887); assay: Inhibition of MRP2 (unknown origin)
[21] = Unbound plasma concentration in Sprague-Dawley rat 10 mg/kg, po after 4 hrs by ES-UPLC analysis; assay type: ADME, organism-based; settings: in vivo; outline: as §3
[22] = Plasma concentration C57BL/6J mouse at 10 mg/kg, ip measured at 1 hr post dose; assay type: ADME, organism-based; outline: as §6
[23] = target: T3, Catechol O-methyltransferase; assay: Inhibition of c-terminal hexa-His tagged human S-COMT expressed in HEK293-6E cell membrane homogenate using 7,8-dihydroxy-4-methylcoumarin as substrate after 1 hr in presence of SAM by MTase glo methyltransferase assay; outline: as §1
Rattus norvegicus [24] = assay: In vivo inhibition of COMT in Sprague-Dawley rat assessed as DOPAC levels in CSF at 10 mg/kg, po measured at 4 hrs post dose by LC-MS analysis relative to control; assay type: functional; outline: as §7
[25] = Substrate activity at P-glycoprotein (unknown origin); assay type: ADME; settings: human
[26] = Fraction unbound in mouse plasma by equilibrium dialysis; assay type: ADME, cell-free; outline: as §5
[27] = Fraction unbound in rat brain by equilibrium dialysis; assay type: ADME, tissue-based
Outline: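 Percent free drug in rat brain tissue, measured by equilibrium dialysis.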

[28] = Unbound plasma concentration in Sprague-Dawley rat 15 mg/kg, ip after 4 hrs by ES-UPLC analysis; assay type: ADME, organism-based; settings: in vivo
[29] = Drug level in CSF of Sprague-Dawley rat at 15 mg/kg, ip after 4 hrs by ES-UPLC analysis; assay type: ADME, organism-based, Cerebrospinal fluid; settings: in vivo, BLD = below limit of detection
[30] = Unbound drug level in brain of Sprague-Dawley rat at 15 mg/kg, ip after 4 hrs by ES-UPLC analysis; assay type: ADME, organism-based; settings: in vivo, BLD = below limit of detection

Sequence of ATP-binding cassette sub-family C member 2 (Q92887 whole entry): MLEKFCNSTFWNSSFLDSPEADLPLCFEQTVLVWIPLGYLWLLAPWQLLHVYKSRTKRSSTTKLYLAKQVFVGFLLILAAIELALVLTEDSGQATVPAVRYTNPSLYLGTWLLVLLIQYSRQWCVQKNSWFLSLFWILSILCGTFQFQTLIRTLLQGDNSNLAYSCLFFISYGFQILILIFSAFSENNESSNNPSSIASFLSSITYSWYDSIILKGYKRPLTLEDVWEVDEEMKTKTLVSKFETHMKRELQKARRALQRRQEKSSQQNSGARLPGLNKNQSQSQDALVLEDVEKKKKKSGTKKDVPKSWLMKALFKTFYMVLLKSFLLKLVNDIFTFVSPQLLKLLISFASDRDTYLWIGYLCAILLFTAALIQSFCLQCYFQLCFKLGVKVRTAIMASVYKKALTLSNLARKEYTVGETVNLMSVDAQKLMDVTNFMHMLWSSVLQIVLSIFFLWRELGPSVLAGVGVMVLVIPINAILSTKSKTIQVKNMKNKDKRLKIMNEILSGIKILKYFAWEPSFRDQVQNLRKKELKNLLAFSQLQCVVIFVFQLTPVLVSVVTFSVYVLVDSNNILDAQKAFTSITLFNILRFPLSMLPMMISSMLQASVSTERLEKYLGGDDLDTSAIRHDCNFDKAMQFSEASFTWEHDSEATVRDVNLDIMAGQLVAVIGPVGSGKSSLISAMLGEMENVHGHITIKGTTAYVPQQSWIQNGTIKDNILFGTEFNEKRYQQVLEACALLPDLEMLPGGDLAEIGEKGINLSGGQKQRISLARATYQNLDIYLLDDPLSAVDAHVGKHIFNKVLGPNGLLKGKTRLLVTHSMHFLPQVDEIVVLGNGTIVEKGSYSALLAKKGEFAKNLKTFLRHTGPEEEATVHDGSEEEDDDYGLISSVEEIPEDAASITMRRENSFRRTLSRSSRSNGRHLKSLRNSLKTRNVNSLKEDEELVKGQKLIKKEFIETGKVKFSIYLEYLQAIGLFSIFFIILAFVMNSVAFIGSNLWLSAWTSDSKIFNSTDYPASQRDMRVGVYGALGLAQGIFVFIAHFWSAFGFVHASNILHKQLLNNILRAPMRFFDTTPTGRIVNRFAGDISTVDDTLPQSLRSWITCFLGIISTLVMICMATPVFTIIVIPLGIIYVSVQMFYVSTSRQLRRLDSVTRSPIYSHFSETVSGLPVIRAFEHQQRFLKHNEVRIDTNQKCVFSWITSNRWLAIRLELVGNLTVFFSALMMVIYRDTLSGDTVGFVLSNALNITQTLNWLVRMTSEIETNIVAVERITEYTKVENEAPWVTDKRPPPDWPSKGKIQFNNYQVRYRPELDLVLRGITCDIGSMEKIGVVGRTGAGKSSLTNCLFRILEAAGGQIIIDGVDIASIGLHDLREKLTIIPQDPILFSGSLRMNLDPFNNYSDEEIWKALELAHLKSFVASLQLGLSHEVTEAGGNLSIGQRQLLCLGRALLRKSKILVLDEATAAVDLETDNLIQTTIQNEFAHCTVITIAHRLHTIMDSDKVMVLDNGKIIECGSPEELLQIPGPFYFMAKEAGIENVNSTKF

IC50 [1]: 3980 nM | inhibition (INH) [2]: Not Active | efflux ratio [3]: 1.2 | inhibition (INH) [4]: Not Active | Vdss (Rattus norvegicus [5]): 2.2 L/kg | concentration at 4 h [6]: 157 nM | hepatocyte CLint [7]: 21 µL/min/1e6 cells | Ratio [8]: 6.8 | IC50 [9]: 3.98 nM | Fu [10]: 0.6 | IC50 [11]: < 1 nM | half-life [12]: 2.8 h | Drug uptake(free) [13]: 35 nM | fraction unbound at 2 µM [14]: 0.49 | concentration at 1 h [15]: 110 ng/g | F (Rattus norvegicus [17]): 73% | Ratio [18]: 4.4 | Kp uu at 4 h [19]: 3.3 | inhibition (INH) [20]: Not Active | Cp(f) [21]: 23 nM | concentration at 1 h [22]: 1820 ng/mL | IC50 [23]: 1580 nM | Activity [25]: Not Active
SMILES: O=S(=O)(c1cc(F)c(O)c2ncccc12)N1CCCC1
Activity (Rattus norvegicus [16]): 72% | CSF DOPAC level (% of vehicle) (Rattus norvegicus [24]): 140%

Fu [26]: 0.5 | hepatocyte CLint [7]: 228 µL/min/1e6 cells | IC50 [9]: 2 nM | fraction unbound [27]: 0.5 | concentration at 1 h [15]: 109 ng/g | concentration at 1 h [22]: 235 ng/mL | IC50 [23]: 2000 nM
SMILES: O=S(=O)(c1ccc(O)c2ncccc12)N1CCCC1Cc1ccccc1 (stereo not given)

Cp(f) [28]: 35 nM | Drug uptake [29]: Bld | Drug uptake(free) [30]: Bld
SMILES: Cc1ccc(C(=O)c2cc(O)c(O)c([N+](=O)[O-])c2)cc1 [TOLCAPONE]
